A word on the Ki: it is the equilibrium dissociation constant of an inhibitor or competing ligand from its target. Higher therefore signals weaker binding. What is called solubility is the dissolved amount per volume that the medium holds. Lower therefore signals a poorly soluble substance. One may read the logD as lipophilicity at a set pH, counting ionised and neutral species. Higher therefore signals a more lipophilic compound. Broadly, the microsomal CLint is the capacity of the preparation to metabolise the compound, expressed as a volume cleared per time. In general, clearance refers to the rate of elimination divided by the concentration. A high value points to a high capacity for elimination.

≈ marks a conversion by molar mass, not a printed value.

Data set [1] has as its target T1, C-X-C chemokine receptor type 3 (Homo sapiens, UniProt P49682).
T1 sequence (P49682 whole entry): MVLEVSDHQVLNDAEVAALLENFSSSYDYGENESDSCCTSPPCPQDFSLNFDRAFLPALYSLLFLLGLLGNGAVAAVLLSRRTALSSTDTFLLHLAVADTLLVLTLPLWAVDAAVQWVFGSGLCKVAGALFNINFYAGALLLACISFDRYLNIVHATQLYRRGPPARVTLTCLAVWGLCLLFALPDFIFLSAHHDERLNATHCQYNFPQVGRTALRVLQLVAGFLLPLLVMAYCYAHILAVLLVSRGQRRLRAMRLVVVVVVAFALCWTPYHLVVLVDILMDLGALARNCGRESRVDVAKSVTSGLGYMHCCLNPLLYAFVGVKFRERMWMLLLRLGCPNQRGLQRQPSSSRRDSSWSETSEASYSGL
As to the kind of experiment: Antagonist activity at human CXCR3 expressed in CHO cells by [35S]GTP-gamma-S binding assay. The format is functional, cell-based.

Data set [2] has as its target T2, C-X-C chemokine receptor type 3 (Homo sapiens) (UniProt P49682).
T2 sequence (whole entry): T1 sequence (P49682 whole entry)
Put plainly: Antagonist activity at human CXCR3 expressed in CHO cells by [35S]GTP-gamma-S binding assay at 10 uM. The format is functional, cell-based. In general terms: Binding of GTPγS marks nucleotide exchange on a G protein.

Data set [3] can be described thus: Aqueous solubility at pH 6.5. The format is physicochemical.
Data set [4] can be described thus: Distribution coefficient, log D of the compound. The note with it: octanol/water. The format is physicochemical.
Data set [5] can be described thus: Clearance in mouse liver microsomes at 0.5 uM. The format is ADME, Microsome. An outline of the steps: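 Clearance determined in mouse liver microsomes with compound at 0.5 µM.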
Data set [6] is described as follows: Clearance in mouse at 1 mg/kg, iv. On the set-up: dose 1 mg/kg, route intravenous. The conditions noted are these: in vivo. The format is ADME, organism-based. An outline of the steps: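 Mice given 1 mg/kg intravenously; clearance determined.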
Data set [7] deals with T3, C-X-C chemokine receptor type 3 (Mus musculus, UniProt O88410).
T3 sequence (O88410 whole entry): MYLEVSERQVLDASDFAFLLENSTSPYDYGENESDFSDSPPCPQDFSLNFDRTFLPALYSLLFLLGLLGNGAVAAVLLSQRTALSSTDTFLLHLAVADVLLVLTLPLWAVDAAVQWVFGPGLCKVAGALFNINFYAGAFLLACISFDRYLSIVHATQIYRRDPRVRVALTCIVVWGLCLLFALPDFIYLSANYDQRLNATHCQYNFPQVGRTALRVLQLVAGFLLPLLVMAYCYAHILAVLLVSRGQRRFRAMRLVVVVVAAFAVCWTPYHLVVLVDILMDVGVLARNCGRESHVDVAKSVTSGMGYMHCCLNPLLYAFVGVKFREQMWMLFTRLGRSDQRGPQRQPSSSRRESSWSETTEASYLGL
As to the kind of experiment: Antagonist activity at mouse CXCR3 by [35S]GTP-gamma-S binding assay. The format is functional.

The next data set has as its target Cytochrome P450 2D6 (Homo sapiens, UniProt P10635). As to the kind of experiment: Inhibition at human CYP2D6. The format is ADME.

Chain of Cytochrome P450 2D6 (P10635 whole entry): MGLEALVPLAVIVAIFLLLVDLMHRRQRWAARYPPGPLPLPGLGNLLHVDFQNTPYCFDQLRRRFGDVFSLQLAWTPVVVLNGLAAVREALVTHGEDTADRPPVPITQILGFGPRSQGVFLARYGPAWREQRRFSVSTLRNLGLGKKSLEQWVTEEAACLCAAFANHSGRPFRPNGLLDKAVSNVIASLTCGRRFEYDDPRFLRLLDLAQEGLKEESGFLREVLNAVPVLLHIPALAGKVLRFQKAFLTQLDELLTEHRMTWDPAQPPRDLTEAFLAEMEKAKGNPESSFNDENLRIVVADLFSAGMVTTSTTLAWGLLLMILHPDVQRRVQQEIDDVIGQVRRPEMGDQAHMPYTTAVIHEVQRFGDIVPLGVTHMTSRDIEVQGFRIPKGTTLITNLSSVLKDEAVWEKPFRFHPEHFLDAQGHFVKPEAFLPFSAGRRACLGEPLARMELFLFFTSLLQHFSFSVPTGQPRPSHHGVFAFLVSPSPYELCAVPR

As for `COC(=O)c1cccc(NC(=O)NC2CCN(CC3=CC[C@H]4C[C@@H]3C4(C)C)CC2)c1`, in data set [1], the affinity, expressed as Ki, was 376 nM.

Molecule `O=C(Nc1ccc2ccccc2c1)NC1CCN(CCc2ccccc2)CC1` displayed a Ki in data set [1] of 1300 nM.

In turn, `CC1(C)[C@H]2CC=C(CN3CCC(NC(=O)Nc4cncc(Br)c4)CC3)[C@@H]1C2` registered an inhibitory constant (Ki) in data set [1] of 171 nM.

`CC1(C)[C@H]2CC=C(CN3CCC(NC(=O)Nc4cc(F)cc(F)c4)CC3)[C@@H]1C2` came in with a Ki in data set [1] of 171 nM.

`CC1(C)[C@H]2CC=C(CN3CCC(NC(=O)Nc4ccc(OC(F)(F)F)cc4)CC3)[C@@H]1C2` had an inhibitory constant (Ki) in data set [1] of 175 nM.

The molecule `O=C(Nc1ccc(-c2ccccc2)s1)NC1CCN(C/C2=C/CCCCCC2)CC1` registered a Ki in data set [1] of 108 nM.

With `O=C(Nc1ccc2ccccc2c1)NC1CCN(CC23C=CC(CC2)C3)CC1` (stereo not given), the Intrinsic activity in data set [2] was under 50%.

`N#Cc1ccc(NC(=O)NC2CCN(C/C3=C/CCCCCC3)CC2)cc1`: in data set [2], the Intrinsic activity was under 50%.

In data set [1], `CC1(C)[C@H]2CC=C(CN3CCC(NC(=O)Nc4ccc(-c5ccc(C(F)(F)F)cc5)s4)CC3)[C@@H]1C2` displayed an inhibitory constant (Ki) of 39 nM. This counts as double-digit nanomolar.

The molecule `O=C(Nc1cc(Cl)cc(Cl)c1)NC1CCN(C/C2=C/CCCCCC2)CC1` yielded a Ki in data set [1] of 41 nM.

The molecule `O=C(Nc1ccc(Oc2ccccc2)cc1)NC1CCN(C/C2=C/CCCCCC2)CC1` returned an inhibitory constant (Ki) in data set [1] of 306 nM.

In data set [1], `CC1(C)[C@H]2CC=C(CN3CCC(NC(=O)Nc4cccc(OC(F)(F)F)c4)CC3)[C@@H]1C2` returned a Ki of 31 nM.

In turn, `O=C(Nc1ccc2ccccc2c1)NC1CCN(CCCc2ccccc2)CC1` returned a Ki in data set [1] of 2200 nM.

For `O=C(Nc1cccc(Cl)c1)NC1CCN(C/C2=C/CCCCCC2)CC1`, the affinity in data set [1] corresponds to a Ki of 201 nM.

Regarding `O=C(Nc1cccc(C(F)(F)F)c1)NC1CCN(C/C2=C/CCCCCC2)CC1`, the Ki in data set [1] came out at 88 nM.

For `O=C(Nc1cccc(OC(F)(F)F)c1)NC1CCN(C/C2=C/CCCCCC2)CC1`, in data set [1], the Ki came to 104 nM. This Ki and that of the molecule before are within 1.5-fold of each other.

`CC1(C)[C@H]2CC=C(CN3CCC(NC(=O)Nc4cc(F)cc(OC5CCOC5)c4)CC3)[C@@H]1C2` (stereo not given in full) gave a solubility in data set [3] of 874 µg/mL (≈ 1910 µM). The molecule further showed a logD in data set [4] of 3. Affinity in data set [1] was put at a Ki of 83 nM. Also, the microsomal CLint at 0.5 µM in data set [5] is 97 µL/min/mg.

In the case of `CC(=O)c1cccc(NC(=O)NC2CCN(C/C3=C/CCCCCC3)CC2)c1`, the Ki in data set [1] was determined as 637 nM.

Turning to `O=C(Nc1cc(Cl)nc(Cl)c1)NC1CCN(C/C2=C/CCCCCC2)CC1`, affinity in data set [1] was put at a Ki of 3400 nM.

As to `CC(=O)c1cccc(NC(=O)NC2CCN(CC3=CC[C@H]4C[C@@H]3C4(C)C)CC2)c1`, the affinity in data set [1], expressed as Ki, was 258 nM.

Molecule `O=C(Nc1cc(F)cc(C(F)(F)F)c1)NC1CCN(C/C2=C/CCCCCC2)CC1` had a Ki in data set [1] of 47 nM.

Take `COc1cccc(NC(=O)NC2CCN(CC3=CC[C@H]4C[C@@H]3C4(C)C)CC2)c1`: affinity in data set [1] was put at a Ki of 429 nM.

In data set [1], `CC1(C)C2CC=C(CCN3CCC(NC(=O)Nc4ccc5ccccc5c4)CC3)C1C2` (stereo not given) registered a Ki of 290 nM. This Ki and that of the molecule before are within 1.5-fold of each other.

`CC(C)(C)c1ccc(NC(=O)NC2CCN(C/C3=C/CCCCCC3)CC2)cc1` returned a Ki in data set [1] of 1040 nM.

In data set [1], `CC1(C)[C@H]2CC=C(CN3CCC(NC(=O)Nc4ccc(-c5ccccc5)s4)CC3)[C@@H]1C2` showed an inhibition constant (Ki) of 191 nM.

In data set [2], `N#Cc1cccc(NC(=O)NC2CCN(C/C3=C/CCCCCC3)CC2)c1` had an Intrinsic activity of under 50%.

For the molecule `O=C(Nc1cccc2ccccc12)NC1CCN(C/C2=C/CCCCCC2)CC1`, the Intrinsic activity in data set [2] was under 50%.

In the case of `CC1(C)[C@H]2CC=C(CN3CCC(NC(=O)Nc4ccccc4)CC3)[C@@H]1C2`, the affinity in data set [1] corresponds to a Ki of 2000 nM.

`CC1(C)[C@H]2CC=C(CN3CCC(NC(=O)Nc4ccc(F)c(C(F)(F)F)c4)CC3)[C@@H]1C2` showed an inhibitory constant (Ki) in data set [1] of 81 nM.

In data set [1], `COC(=O)c1cccc(NC(=O)NC2CCN(C/C3=C/CCCCCC3)CC2)c1` had a Ki of 660 nM.

Turning to `CC1(C)[C@H]2CC=C(CN3CCC(NC(=O)Nc4cc(F)cc(C(F)(F)F)c4)CC3)[C@@H]1C2`, in data set [1], the inhibitory constant (Ki) was 16 nM.

For `CC1(C)[C@H]2CC=C(CN3CCC(NC(=O)Nc4cccc(CN5CCOCC5)c4)CC3)[C@@H]1C2`, the Intrinsic activity in data set [2] was under 50%.

For the molecule `O=C(Nc1ccsc1)NC1CCN(C/C2=C/CCCCCC2)CC1`, the Intrinsic activity in data set [2] was under 50%.

For the molecule `CC1(C)[C@H]2CC=C(CN3CCC(NC(=O)Nc4cncc(-c5cccs5)c4)CC3)[C@@H]1C2`, the solubility in data set [3] is 4 µg/mL (≈ 9.16 µM). Also, in data set [4], the pH-dependent lipophilicity (logD) was 3.47. This molecule came in with a Ki in data set [1] of 70 nM. The same molecule showed a microsomal CLint at 0.5 µM in data set [5] of 324 µL/min/mg. The same molecule registered a clearance in data set [6] of 112 mL/min/kg.

As to `O=C(Nc1ccc2ccccc2c1)NC1CCN(C/C2=C/CCCCCC2)CC1`, the figures for the Ki (in data set [7]; on Cytochrome P450 2D6; in data set [1]) were 400 nM, 600 nM and 110 nM, respectively. In addition, the solubility in data set [3] stood at 1 µg/mL (≈ 2.55 µM). This molecule also displayed a log distribution coefficient (logD) in data set [4] of 4.95.

For `O=C(Nc1cc(C(F)(F)F)cc(C(F)(F)F)c1)NC1CCN(C/C2=C/CCCCCC2)CC1`, in data set [1], the Ki amounted to 36 nM.

In data set [2], `CC1(C)[C@H]2CC=C(CN3CCC(NC(=O)Nc4cccc(CO)c4)CC3)[C@@H]1C2` yielded an Intrinsic activity of under 50%.

Turning to `CC1(C)[C@H]2CC=C(CN3CCC(NC(=O)Nc4cccc(OC5CCOC5)c4)CC3)[C@@H]1C2` (stereo not given in full), in data set [3], the solubility stood at 927 µg/mL (≈ 2110 µM). Also, the log distribution coefficient (logD) in data set [4] is 3.87. Moreover, the Ki in data set [1] was 141 nM. In data set [5], this molecule came in with a microsomal CLint at 0.5 µM of 287 µL/min/mg. Further, the clearance in data set [6] amounted to 222 mL/min/kg.

As for `CC1(C)[C@H]2CC=C(CN3CCC(NC(=O)Nc4cc(C(F)(F)F)cc(C(F)(F)F)c4)CC3)[C@@H]1C2`, the inhibition constant (Ki) in data set [1] was determined as 73 nM.

Consider `CC1(C)[C@H]2CC=C(CN3CCC(NC(=O)Nc4ccc(-c5ccccc5Cl)s4)CC3)[C@@H]1C2`, for which the inhibition constant Ki in data set [1] was 46 nM. Compared with the last molecule, the Ki is about 1.6-fold lower.

With `CC1(C)[C@H]2CC=C(CN3CCC(NC(=O)Nc4cc(C(F)(F)F)ccc4F)CC3)[C@@H]1C2`, the Ki in data set [1] is 229 nM.

`COc1cccc(-c2ccc(NC(=O)NC3CCN(CC4=CC[C@H]5C[C@@H]4C5(C)C)CC3)s2)c1` gave an inhibitory constant (Ki) in data set [1] of 29 nM.

Regarding `CC1(C)[C@H]2CC=C(CN3CCC(NC(=O)Nc4cncc(-c5ccsc5)c4)CC3)[C@@H]1C2`, in data set [1], the affinity corresponds to a Ki of 107 nM.

In data set [1], `CC1(C)[C@H]2CC=C(CN3CCC(NC(=O)Nc4cccc(OC5CCOCC5)c4)CC3)[C@@H]1C2` showed an inhibition constant (Ki) of 191 nM.

With `CC1(C)[C@H]2CC=C(C[N+]3(C)CCC(NC(=O)Nc4cc(F)cc(C(F)(F)F)c4)CC3)[C@@H]1C2.[I-]` (stereo not given in full), in data set [3], the concentration in solution (solubility) came to 55 µg/mL. The molecule also had a log distribution coefficient (logD) in data set [4] of 2.35. The molecule further came in with an inhibition constant Ki in data set [1] of 28 nM. For the same molecule, the intrinsic metabolic clearance (microsomal CLint) at 0.5 µM in data set [5] stood at 66 µL/min/mg. The molecule further came in with a clearance in data set [6] of 34.5 mL/min/kg.

As for `CC1(C)[C@H]2CC=C(CN3CCC(NC(=O)Nc4cccc(C(=O)O)c4)CC3)[C@@H]1C2`, the Intrinsic activity in data set [2] is under 50%.

Source of the values: ChEMBL document CHEMBL1143784, “Identification and structure-activity relationships of 1-aryl-3-piperidin-4-yl-urea derivatives as CXCR3 receptor antagonists” (Bioorg Med Chem Lett, 2007).
